Legend:
[1] = test system: HepG2; assay: Antiproliferative activity against human HepG2 cells by SRB assay; format: functional, cell-based
[2] = test system: MDA-MB-231; assay: Antiproliferative activity against human MDA-MB-231 cells by SRB assay; format: functional, cell-based
[3] = test system: A549; assay: Antiproliferative activity against human A549 cells by SRB assay; format: functional, cell-based
[4] = test system: U-118-MG; assay: Antiproliferative activity against human U118MG cells by SRB assay; format: functional, cell-based
[5] = Antiproliferative activity against human MMRU cells by SRB assay; format: functional, cell-based
[6] = test system: HT-29; assay: Antiproliferative activity against human HT-29 cells by SRB assay; format: functional, cell-based
[7] = test system: HeLa; assay: Antiproliferative activity against human HeLa cells by SRB assay; format: functional, cell-based
[8] = test system: MCF7; assay: Antiproliferative activity against human MCF7 cells by SRB assay; format: functional, cell-based
[9] = Antiproliferative activity against human HTB-174 cells by SRB assay; format: functional, cell-based
[10] = test system: NCI-H460; assay: Cell cycle arrest in human H460 cells assessed as DNA content at G0-G1 phase at 50 uM after 16 hrs by flow cytometry; format: functional
How it was run: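 H-460 NSCLC cells serum-starved 72 h, then exposed to 50 µM for 16 h, with DMSO vehicle control. Harvested cells were washed in cold PBS and fixed in 70% ethanol at 4 °C for at least 4 h. They were treated with 3 mg/ml RNase plus 50 µg/ml propidium iodide for 30 min at 37 °C. Flow cytometry gave percent cells in G0–G1, S and G2–M.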

[11] = test system: HT-29; assay: Cell cycle arrest in human HT-29 cells assessed as DNA content at G0-G1 phase at 25 uM after 16 hrs by flow cytometry; format: functional
How it was run: (§1)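 HT-29 colon carcinoma cells were grown in complete medium and treated at 25 or 50 µM for 16 h, with 0.1% DMSO as vehicle. Cells were washed in cold PBS and fixed in 70% ethanol (4 °C, ≥4 h). Staining used 3 mg/ml ribonuclease and 50 µg/ml propidium iodide for 30 min at 37 °C. Phase distribution was measured by flow cytometry.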

[12] = test system: HT-29; assay: Cell cycle arrest in human HT-29 cells assessed as DNA content at G0-G1 phase at 50 uM by flow cytometry; format: functional; how it was run: as §1
[13] = test system: HT-29; assay: Cell cycle arrest in human HT-29 cells assessed as DNA content at S phase at 50 uM by flow cytometry; format: functional; how it was run: as §1
[14] = test system: HT-29; assay: Cell cycle arrest in human HT-29 cells assessed as DNA content at G2-M phase at 50 uM by flow cytometry; format: functional; how it was run: as §1
[15] = test system: HT-29; assay: Cell cycle arrest in human HT-29 cells assessed as DNA content at S phase at 25 uM after 16 hrs by flow cytometry; format: functional; how it was run: as §1
[16] = test system: HT-29; assay: Cell cycle arrest in human HT-29 cells assessed as DNA content at G2-M phase at 25 uM after 16 hrs by flow cytometry; format: functional; how it was run: as §1

SMILES	IC50 [1] [nM]	IC50 [2] [nM]	IC50 ([3]; Homo sapiens, A549) [nM]	IC50 [4] [nM]	IC50 ([5]; Homo sapiens, MMRU) [nM]	IC50 ([6]; Homo sapiens, HT-29) [nM]	IC50 [7] [nM]	IC50 [8] [nM]	IC50 [9] [nM]	also measured
COc1ccc2c(c1)CN(C(=O)c1ccc([N+](=O)[O-])cc1)c1ccc(Cl)cc1C2c1ccccc1Cl (centres undefined)	900	900	1500	800	500	600	500	1300	500	–
CN(C)c1ccc(C(=O)N2Cc3ccccc3C(c3ccccc3)c3ccccc32)cc1 (centres undefined)	1000	1700	2100	2600	–	1000	900	1700	–	–
O=C(c1ccc([N+](=O)[O-])cc1)N1Cc2ccccc2C(c2ccccc2)c2ccccc21 (centres undefined)	900	–	–	900	500	700	600	–	700	–
Clc1ccccc1C1c2ccccc2CN(Cc2ccccc2)c2ccccc21 (centres undefined)	4500	> 5000	> 5000	–	–	> 5000	> 5000	4300	–	–
O=C(Nc1ccc([N+](=O)[O-])cc1)N1Cc2ccccc2C(c2ccccc2Cl)c2ccccc21 (centres undefined)	4500	–	> 5000	–	3100	4800	–	2400	4000	–
CN1Cc2ccccc2C(c2ccccc2Cl)c2ccccc21 (centres undefined)	–	–	11400	–	4600	9700	–	1700	–	–
COC(=O)N1Cc2ccccc2C(c2ccccc2)c2ccccc21 (centres undefined)	–	–	> 10000	–	10000	> 10000	–	–	–	–
Nc1ccc(C(=O)N2Cc3ccccc3C(c3ccccc3Cl)c3ccccc32)cc1 (centres undefined)	1500	1200	3700	1600	–	1700	500	1100	–	–
O=C(Oc1ccccc1)N1Cc2ccccc2C(c2ccccc2Cl)c2ccccc21 (centres undefined)	3600	–	–	–	–	5000	–	4200	–	–
CC(C)(C)Oc1cccc(C(=O)N2Cc3ccccc3C(c3ccccc3Cl)c3ccccc32)c1 (centres undefined)	1200	1500	3700	2500	–	1700	1400	3400	–	–
COc1ccc(C(=O)N2Cc3ccccc3C(c3ccccc3Cl)c3ccccc32)cc1 (centres undefined)	400	–	1100	400	200	400	200	500	300	–
Clc1ccccc1C1c2ccccc2CNc2ccccc21 (centres undefined)	900	1300	5400	1400	–	1200	1100	2700	–	–
COc1ccc2c(c1)C(c1ccccc1Cl)c1cc(Cl)ccc1N(C(=O)c1ccc([N+](=O)[O-])cc1)C2 (centres undefined)	400	400	600	400	200	200	200	700	200	–
O=C(c1ccccc1)N1Cc2ccccc2C(c2ccccc2Cl)c2ccccc21 (centres undefined)	800	1200	2500	1300	–	600	900	1500	–	–
CC(C)(C)Oc1cccc(C(=O)N2Cc3ccccc3C(c3ccccc3)c3ccccc32)c1 (centres undefined)	2600	–	> 5000	–	2500	1700	–	4500	3600	–
C[N+](C)(C)c1ccc(C(=O)N2Cc3ccccc3C(c3ccccc3)c3ccccc32)cc1 (centres undefined)	1000	1300	2000	1800	–	1100	400	1700	–	–
O=C(c1ccc([N+](=O)[O-])cc1)N1Cc2ccccc2C(c2ccccc2Cl)c2ccccc21 (single isomer, unassigned; 9a)	–	–	–	–	–	–	–	–	–	Activity [10]: 71.06%
O=C(c1ccc([N+](=O)[O-])cc1)N1Cc2ccccc2C(c2ccccc2Cl)c2ccccc21 (single isomer, unassigned; 9b)	–	–	–	–	–	–	–	–	–	Activity [10]: 74.96%
O=C(c1ccc([N+](=O)[O-])cc1)N1Cc2ccccc2C(c2ccccc2Cl)c2ccccc21 (stereo in doubt; 9)	300	500	800	500	200	300	300	600	100	Activity [11]: 63.68%; Activity [12]: 69.22%; Activity [13]: 18.08%; Activity [14]: 12.69%; Activity [15]: 25.79%; Activity [10]: 73.95%; Activity [16]: 10.53%
O=C(c1ccccc1)N1Cc2ccccc2C(c2ccccc2)c2ccccc21 (stereo in doubt; 13)	–	–	> 10000	–	–	–	–	–	–	IC50 ([5]; mmru): > 10000 nM; IC50 ([6]; ht-29): > 10000 nM
O=C(c1ccccc1)N1Cc2ccccc2C(c2ccccc2)c2ccccc21 (stereo in doubt; 17)	3400	–	–	–	–	–	–	4200	2600	IC50 ([3]; a549): > 5000 nM; IC50 ([5]; mmru): 2700 nM; IC50 ([6]; ht-29): 2600 nM

— ChEMBL document CHEMBL1139294, “11-Phenyl-[b,e]-dibenzazepine compounds: novel antitumor agents” (Bioorg Med Chem Lett, 2009)
